Test results: ChEMBL document CHEMBL4411287, “Discovery and optimization of a series of 3-substituted indazole derivatives as multi-target kinase inhibitors for the treatment of lung squamous cell carcinoma” (Eur J Med Chem, 2019)
Converted amounts (≈) assume the structure as drawn.

Assays:
[1] = target: T1, Ephrin type-B receptor 2 (Homo sapiens) (UniProt P29323); experiment: Inhibition of EPH-B2 (unknown origin) at 100 nM relative to control
T1 sequence (whole entry): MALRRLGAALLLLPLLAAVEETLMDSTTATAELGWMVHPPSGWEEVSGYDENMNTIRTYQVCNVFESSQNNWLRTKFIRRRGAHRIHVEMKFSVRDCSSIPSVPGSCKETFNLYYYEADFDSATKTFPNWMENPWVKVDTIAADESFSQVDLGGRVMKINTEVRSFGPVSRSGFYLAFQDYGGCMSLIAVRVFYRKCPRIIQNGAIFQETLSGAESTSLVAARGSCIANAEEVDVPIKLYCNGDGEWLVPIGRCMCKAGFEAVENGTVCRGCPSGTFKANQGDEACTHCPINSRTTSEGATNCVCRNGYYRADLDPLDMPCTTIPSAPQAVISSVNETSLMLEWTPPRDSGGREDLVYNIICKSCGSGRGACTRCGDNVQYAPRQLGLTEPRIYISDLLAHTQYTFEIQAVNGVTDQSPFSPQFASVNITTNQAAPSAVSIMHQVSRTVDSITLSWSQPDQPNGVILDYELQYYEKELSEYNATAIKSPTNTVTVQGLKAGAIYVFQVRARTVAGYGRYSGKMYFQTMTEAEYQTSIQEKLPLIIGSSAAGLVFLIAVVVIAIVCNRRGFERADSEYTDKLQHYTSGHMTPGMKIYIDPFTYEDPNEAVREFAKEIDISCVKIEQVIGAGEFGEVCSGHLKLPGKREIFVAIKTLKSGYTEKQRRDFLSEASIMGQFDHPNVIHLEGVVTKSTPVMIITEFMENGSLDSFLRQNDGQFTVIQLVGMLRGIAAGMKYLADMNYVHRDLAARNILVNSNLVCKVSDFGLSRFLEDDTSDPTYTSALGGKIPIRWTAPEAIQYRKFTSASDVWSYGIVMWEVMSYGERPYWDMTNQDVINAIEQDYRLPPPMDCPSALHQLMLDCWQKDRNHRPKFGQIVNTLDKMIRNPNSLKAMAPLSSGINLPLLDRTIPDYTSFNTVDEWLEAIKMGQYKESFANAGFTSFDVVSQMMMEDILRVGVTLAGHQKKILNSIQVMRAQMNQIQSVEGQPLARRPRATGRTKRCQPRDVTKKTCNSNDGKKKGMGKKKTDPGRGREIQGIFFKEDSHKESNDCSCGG
Method in brief: (§1)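 Purified recombinant kinase domains run in ELISA on precoated poly(Glu,Tyr) 4:1 (20 µg/mL) with 10 µM ATP in 50 mM HEPES pH 7.4, 50 mM MgCl2, 0.5 mM MnCl2, 0.2 mM Na3VO4, 1 mM DTT; 1% DMSO control; 60 min at 37 °C. Phosphotyrosine read by PY99 antibody, HRP anti-mouse IgG, OPD/H2O2 at 490 nm; inhibition = [1−A490/A490control]×100%; two separate experiments.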

[2] = MRT in ICR(CD-1) mouse at 10 mg/kg, po administered via gavage by triple quadrupole mass spectrometric analysis; format: ADME, organism-based; details: in vivo
Method in brief: (§2)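 Dosed by gavage at 1 mg/mL in 1% Tween80/water to male ICR mice, 18-22 g, n=3. Blood taken at 0.25, 0.5, 1, 2, 4, 8 and 24 h. Plasma precipitated with methanol:acetonitrile (1:1) containing internal standard, then UPLC-MS/MS on a C18 column with an ammonium acetate/formic acid–acetonitrile gradient. Tmax read directly from the data; MRT calculated per animal from concentration–time curves.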

[3] = target: Cyclin-dependent kinase 4 (Homo sapiens) (UniProt P11802); experiment: Inhibition of CDK4 (unknown origin) at 1000 nM relative to control
Chain of Cyclin-dependent kinase 4 (Homo sapiens) (P11802 whole entry): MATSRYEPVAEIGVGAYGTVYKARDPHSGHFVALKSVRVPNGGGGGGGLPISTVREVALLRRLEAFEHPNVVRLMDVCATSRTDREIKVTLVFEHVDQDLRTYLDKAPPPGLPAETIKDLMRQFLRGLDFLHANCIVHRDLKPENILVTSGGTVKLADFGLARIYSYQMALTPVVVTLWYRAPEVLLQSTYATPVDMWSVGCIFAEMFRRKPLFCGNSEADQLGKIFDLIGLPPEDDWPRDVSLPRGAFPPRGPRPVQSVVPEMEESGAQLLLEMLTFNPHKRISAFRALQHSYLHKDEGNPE

[4] = target: Fibroblast growth factor receptor 1 (Homo sapiens, UniProt P11362); experiment: Inhibition of FGFR1 (unknown origin) after 60 mins by ELISA
[5] = Tmax in ICR(CD-1) mouse at 10 mg/kg, po administered via gavage by triple quadrupole mass spectrometric analysis; format: ADME, organism-based; details: in vivo; method in brief: as §2
[6] = target: Epidermal growth factor receptor (Homo sapiens) (UniProt P00533); experiment: Inhibition of EGFR (unknown origin) at 10 nM relative to control
Chain of Epidermal growth factor receptor (Homo sapiens) (P00533 whole entry): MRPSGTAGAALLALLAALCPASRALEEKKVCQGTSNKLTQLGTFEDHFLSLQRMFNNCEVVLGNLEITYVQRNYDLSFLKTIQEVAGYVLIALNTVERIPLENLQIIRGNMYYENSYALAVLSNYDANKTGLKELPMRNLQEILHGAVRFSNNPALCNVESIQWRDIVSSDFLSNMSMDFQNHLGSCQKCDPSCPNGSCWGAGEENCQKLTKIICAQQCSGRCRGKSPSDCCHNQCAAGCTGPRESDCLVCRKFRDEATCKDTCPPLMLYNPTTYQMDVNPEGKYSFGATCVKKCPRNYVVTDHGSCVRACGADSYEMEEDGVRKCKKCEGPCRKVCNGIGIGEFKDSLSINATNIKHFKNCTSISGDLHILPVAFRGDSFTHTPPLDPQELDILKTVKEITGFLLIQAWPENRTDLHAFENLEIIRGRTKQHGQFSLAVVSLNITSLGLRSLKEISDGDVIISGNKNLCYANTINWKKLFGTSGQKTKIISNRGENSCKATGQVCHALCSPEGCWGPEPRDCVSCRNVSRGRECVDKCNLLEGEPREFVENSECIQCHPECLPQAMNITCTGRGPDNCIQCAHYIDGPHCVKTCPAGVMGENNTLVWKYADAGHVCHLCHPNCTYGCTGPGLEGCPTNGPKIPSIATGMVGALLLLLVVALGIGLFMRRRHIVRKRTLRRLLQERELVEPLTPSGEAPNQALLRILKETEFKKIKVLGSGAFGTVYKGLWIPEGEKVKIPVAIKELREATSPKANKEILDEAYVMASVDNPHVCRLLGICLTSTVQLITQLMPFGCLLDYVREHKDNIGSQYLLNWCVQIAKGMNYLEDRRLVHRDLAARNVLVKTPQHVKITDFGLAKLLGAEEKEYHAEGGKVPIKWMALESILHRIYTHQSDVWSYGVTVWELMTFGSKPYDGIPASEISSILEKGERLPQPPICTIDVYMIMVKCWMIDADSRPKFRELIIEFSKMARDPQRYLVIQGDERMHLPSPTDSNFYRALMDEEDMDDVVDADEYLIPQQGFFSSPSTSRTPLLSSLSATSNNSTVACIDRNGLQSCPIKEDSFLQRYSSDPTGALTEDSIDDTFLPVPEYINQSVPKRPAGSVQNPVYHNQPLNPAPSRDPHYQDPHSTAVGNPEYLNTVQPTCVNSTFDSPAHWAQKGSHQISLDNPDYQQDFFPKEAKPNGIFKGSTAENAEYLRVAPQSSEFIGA

[7] = target: Cyclin-dependent kinase 6 (Homo sapiens) (UniProt Q00534); experiment: Inhibition of CDK6 (unknown origin) at 10 nM relative to control
Chain of Cyclin-dependent kinase 6 (Homo sapiens) (Q00534 whole entry): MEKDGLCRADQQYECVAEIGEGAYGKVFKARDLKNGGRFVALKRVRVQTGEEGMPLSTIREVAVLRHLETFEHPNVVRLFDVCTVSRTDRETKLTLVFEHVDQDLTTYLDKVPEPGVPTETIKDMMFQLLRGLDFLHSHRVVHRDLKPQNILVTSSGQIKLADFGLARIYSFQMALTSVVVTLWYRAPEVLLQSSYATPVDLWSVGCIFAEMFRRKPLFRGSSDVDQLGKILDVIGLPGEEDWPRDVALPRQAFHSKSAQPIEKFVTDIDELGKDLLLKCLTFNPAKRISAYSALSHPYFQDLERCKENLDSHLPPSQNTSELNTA

[8] = target: Tyrosine-protein kinase JAK2 (Homo sapiens) (UniProt O60674); experiment: Inhibition of JAK2 (unknown origin) at 1000 nM relative to control; method in brief: as §1
[9] = target: Insulin-like growth factor 1 receptor (Homo sapiens) (UniProt P08069); experiment: Inhibition of IGF1R (unknown origin) at 1000 nM relative to control; method in brief: as §1
[10] = Solubility of compound; format: physicochemical
[11] = AUC (0 to infinity) in ICR(CD-1) mouse at 10 mg/kg, po administered via gavage by triple quadrupole mass spectrometric analysis; format: ADME, organism-based; design: dose 10 mg/kg, route oral, time infinity; details: in vivo
Method in brief: (§3)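 Oral gavage at 1 mg/mL in 1% Tween80/water to male ICR mice (18-22 g, n=3). Plasma sampled at 0.25, 0.5, 1, 2, 4, 8 and 24 h, protein precipitated with methanol:acetonitrile (1:1) containing internal standard, and quantified by UPLC-triple quadrupole MS. AUC and MRT were taken from per-animal time-concentration curves. Cmax is the maximum plasma level and Tmax the time to reach it.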

[12] = target: Focal adhesion kinase 1 (Homo sapiens) (UniProt Q05397); experiment: Inhibition of FAK (unknown origin) at 100 nM relative to control; method in brief: as §1
Chain of Focal adhesion kinase 1 (Homo sapiens) (Q05397 2-1052 limits assumed): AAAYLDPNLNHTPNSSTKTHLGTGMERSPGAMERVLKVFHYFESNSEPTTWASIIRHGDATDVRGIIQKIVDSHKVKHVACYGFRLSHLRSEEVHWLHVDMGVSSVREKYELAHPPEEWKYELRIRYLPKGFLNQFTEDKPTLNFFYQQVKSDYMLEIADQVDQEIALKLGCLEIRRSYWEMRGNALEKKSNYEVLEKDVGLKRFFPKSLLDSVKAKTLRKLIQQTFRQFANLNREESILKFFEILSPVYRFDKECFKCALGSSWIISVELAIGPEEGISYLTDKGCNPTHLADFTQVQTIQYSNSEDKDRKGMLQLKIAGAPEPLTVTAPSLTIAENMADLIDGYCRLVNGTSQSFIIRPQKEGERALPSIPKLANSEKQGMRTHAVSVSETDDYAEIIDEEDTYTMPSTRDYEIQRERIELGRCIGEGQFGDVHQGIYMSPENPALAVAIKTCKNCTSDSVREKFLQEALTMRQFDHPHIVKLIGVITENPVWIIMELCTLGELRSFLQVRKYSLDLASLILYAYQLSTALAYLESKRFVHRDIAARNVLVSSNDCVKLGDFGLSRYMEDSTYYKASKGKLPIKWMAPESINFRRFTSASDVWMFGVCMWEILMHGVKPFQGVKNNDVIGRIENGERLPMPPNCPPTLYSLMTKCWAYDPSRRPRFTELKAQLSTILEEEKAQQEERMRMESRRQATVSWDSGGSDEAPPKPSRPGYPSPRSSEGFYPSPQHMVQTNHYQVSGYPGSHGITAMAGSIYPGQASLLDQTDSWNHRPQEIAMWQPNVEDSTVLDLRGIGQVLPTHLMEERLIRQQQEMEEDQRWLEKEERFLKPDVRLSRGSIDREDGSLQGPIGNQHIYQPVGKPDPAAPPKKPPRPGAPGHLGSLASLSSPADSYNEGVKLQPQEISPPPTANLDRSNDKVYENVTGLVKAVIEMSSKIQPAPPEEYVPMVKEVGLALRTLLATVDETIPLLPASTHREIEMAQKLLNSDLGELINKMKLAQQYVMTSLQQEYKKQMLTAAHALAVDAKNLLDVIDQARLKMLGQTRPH

[13] = target: Cyclin-dependent kinase 1 (Homo sapiens) (UniProt P06493); experiment: Inhibition of CDK1 (unknown origin) at 1000 nM relative to control
Chain of Cyclin-dependent kinase 1 (Homo sapiens) (P06493 whole entry, looked up): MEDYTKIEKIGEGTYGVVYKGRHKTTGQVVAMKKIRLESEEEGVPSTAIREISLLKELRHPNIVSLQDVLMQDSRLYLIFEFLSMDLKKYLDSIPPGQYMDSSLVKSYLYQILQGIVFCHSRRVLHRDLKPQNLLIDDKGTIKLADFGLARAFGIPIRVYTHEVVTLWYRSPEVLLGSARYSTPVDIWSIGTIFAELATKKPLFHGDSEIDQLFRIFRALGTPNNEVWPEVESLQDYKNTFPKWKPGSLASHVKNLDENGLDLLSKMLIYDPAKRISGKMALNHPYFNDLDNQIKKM

[14] = target: Tyrosine-protein kinase BTK (Homo sapiens) (UniProt Q06187); experiment: Inhibition of BTK (unknown origin) at 10 nM relative to control
Chain of Tyrosine-protein kinase BTK (Homo sapiens) (Q06187 whole entry): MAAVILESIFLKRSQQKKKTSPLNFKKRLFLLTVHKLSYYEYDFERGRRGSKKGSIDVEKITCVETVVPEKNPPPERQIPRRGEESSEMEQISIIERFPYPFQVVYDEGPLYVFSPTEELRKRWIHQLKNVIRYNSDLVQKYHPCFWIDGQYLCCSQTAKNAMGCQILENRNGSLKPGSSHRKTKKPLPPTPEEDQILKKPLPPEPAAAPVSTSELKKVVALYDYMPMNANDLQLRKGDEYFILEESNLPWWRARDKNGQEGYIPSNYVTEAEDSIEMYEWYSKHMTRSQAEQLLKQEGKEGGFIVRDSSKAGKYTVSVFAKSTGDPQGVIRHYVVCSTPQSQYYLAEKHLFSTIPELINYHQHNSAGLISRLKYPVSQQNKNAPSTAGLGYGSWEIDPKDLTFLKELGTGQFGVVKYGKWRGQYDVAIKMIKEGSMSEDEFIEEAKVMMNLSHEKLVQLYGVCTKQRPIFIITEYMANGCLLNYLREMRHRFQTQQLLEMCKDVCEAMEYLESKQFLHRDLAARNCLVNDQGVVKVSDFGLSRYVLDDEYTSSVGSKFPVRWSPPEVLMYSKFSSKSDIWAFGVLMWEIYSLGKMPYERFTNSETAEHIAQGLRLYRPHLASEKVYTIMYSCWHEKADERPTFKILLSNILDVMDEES

[15] = target: Vascular endothelial growth factor receptor 1 (Homo sapiens) (UniProt P17948); experiment: Inhibition of VEGFR1 (unknown origin) at 1000 nM relative to control
Method in brief: (§4)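 ELISA with purified recombinant kinase on plates precoated with poly(Glu,Tyr) 4:1 at 20 µg/mL. ATP 10 µM in HEPES pH 7.4 buffer with MgCl2, MnCl2, Na3VO4 and DTT. Run 60 min at 37 °C. Detected with anti-phosphotyrosine PY99, HRP secondary antibody and o-phenylenediamine, read at 490 nm. Inhibition % = [1 − A490/A490 control]×100. 1% DMSO as negative control.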

[16] = target: Receptor tyrosine-protein kinase erbB-4 (Homo sapiens) (UniProt Q15303); experiment: Inhibition of ErbB4 (unknown origin) at 10 nM relative to control; method in brief: as §1
[17] = target: Angiopoietin-1 receptor (Homo sapiens) (UniProt Q02763); experiment: Inhibition of Tie-2 (unknown origin) at 10 nM relative to control; method in brief: as §4
[18] = Cmax in ICR(CD-1) mouse at 10 mg/kg, po administered via gavage by triple quadrupole mass spectrometric analysis; format: ADME, organism-based; design: dose 10 mg/kg, route oral; details: in vivo; method in brief: as §3
[19] = target: Receptor-type tyrosine-protein kinase FLT3 (Homo sapiens) (UniProt P36888); experiment: Inhibition of FLT-3 (unknown origin) at 1000 nM relative to control; method in brief: as §1
Chain of Receptor-type tyrosine-protein kinase FLT3 (Homo sapiens) (P36888 whole entry): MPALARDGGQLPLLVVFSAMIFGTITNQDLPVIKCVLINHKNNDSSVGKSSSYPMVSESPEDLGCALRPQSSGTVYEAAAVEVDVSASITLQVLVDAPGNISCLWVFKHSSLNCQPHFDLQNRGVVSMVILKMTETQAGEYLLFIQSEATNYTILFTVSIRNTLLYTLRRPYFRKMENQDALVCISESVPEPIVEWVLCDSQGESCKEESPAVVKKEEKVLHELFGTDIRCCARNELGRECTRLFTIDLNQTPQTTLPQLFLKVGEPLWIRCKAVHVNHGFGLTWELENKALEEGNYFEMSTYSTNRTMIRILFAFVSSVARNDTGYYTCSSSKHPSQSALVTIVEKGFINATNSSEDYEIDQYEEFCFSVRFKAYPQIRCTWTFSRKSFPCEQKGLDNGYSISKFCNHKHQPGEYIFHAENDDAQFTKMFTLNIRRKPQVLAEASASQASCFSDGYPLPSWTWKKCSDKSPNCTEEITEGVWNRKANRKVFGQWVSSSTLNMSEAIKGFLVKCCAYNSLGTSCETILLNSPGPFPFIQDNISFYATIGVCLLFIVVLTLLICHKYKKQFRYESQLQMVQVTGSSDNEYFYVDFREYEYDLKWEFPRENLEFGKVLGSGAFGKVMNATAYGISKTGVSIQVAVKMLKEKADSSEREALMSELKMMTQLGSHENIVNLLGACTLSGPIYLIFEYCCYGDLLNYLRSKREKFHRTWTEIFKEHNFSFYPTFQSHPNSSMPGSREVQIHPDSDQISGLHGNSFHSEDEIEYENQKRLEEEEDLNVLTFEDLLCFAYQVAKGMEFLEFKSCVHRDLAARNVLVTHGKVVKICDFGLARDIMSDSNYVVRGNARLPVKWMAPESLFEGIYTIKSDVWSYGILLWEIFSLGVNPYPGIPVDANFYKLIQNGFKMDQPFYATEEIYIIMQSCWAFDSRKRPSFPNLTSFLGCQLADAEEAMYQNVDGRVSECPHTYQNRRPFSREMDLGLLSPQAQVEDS

Question: Which inhibition [1] does the source give for `Cc1ccc(C(=O)Nc2cccc(C(F)(F)F)c2)cc1-c1ccc2c(-c3cnn(C4CC4)c3)n[nH]c2c1` here?
Answer: 76.7%

Question: And the MRT [2]?
Answer: 5.71 h

Question: What about the inhibition [3] of the same molecule?
Answer: 0.9%

Question: And the IC50 [4]?
Answer: 0.0311 µM

Question: And the Tmax [5]?
Answer: 2 h

Question: And the inhibition [6]?
Answer: 10%

Question: And the inhibition [7]?
Answer: 0.5%

Question: What about the inhibition [8] of the same molecule?
Answer: 16.8%

Question: And the inhibition [9]?
Answer: 5.5%

Question: What about the solubility [10] of the same molecule?
Answer: 2 µM (≈ 1 µg/mL)

Question: And the AUC(0-inf) [11]?
Answer: 7680 ng·h/mL

Question: What about the inhibition [12] of the same molecule?
Answer: 8.4%

Question: What about the inhibition [13] of the same molecule?
Answer: 5.6%

Question: And the inhibition [14]?
Answer: 32%

Question: What about the inhibition [15] of the same molecule?
Answer: 86.6%

Question: What about the inhibition [16] of the same molecule?
Answer: 0%

Question: And the inhibition [17]?
Answer: 10.4%

Question: And the Cmax [18]?
Answer: 1120 ng/mL

Question: And the inhibition [19]?
Answer: 86.2%
